Data reported in ChEMBL document CHEMBL1799961, “N-Acylhydrazones as inhibitors of PDE10A” (Bioorg Med Chem Lett, 2011).
Calls of active or inactive are those of the source. The rule behind the calls is not given here.

What was measured:
[1] = target: T1, cAMP and cAMP-inhibited cGMP 3',5'-cyclic phosphodiesterase 10A (Mus musculus, UniProt Q8CA95); assay: Inhibition of mouse PDE10A assessed as inhibition of hydrolysis of [3H]cGMP to [3H]GMP after 20 mins by scintillation counting
T1 sequence (Q8CA95 whole entry): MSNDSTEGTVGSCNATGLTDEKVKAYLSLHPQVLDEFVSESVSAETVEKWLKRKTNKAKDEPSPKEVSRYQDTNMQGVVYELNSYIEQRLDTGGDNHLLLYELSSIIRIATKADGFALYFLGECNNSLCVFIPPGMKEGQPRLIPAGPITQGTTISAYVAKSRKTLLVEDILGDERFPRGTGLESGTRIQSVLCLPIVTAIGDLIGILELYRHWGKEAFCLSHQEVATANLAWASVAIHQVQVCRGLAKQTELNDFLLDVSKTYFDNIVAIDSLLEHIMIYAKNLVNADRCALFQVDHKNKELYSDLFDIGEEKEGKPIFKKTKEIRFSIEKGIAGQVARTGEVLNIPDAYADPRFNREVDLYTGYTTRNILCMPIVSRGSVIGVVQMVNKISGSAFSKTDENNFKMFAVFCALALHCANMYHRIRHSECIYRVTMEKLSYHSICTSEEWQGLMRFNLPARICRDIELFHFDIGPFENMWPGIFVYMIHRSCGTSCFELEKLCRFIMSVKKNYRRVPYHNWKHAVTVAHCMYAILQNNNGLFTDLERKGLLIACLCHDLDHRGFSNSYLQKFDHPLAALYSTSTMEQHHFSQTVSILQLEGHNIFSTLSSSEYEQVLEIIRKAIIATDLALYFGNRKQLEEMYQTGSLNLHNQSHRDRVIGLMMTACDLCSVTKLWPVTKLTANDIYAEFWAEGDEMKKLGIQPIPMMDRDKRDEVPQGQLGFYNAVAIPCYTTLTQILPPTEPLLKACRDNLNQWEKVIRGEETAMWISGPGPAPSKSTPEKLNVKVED
In short: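 Reaction was started with mouse PDE10 (25 ng/ml final) and run 20 min at 30 °C. Stopped with yttrium silicate SPA beads, scintillation counted 1–2 h later. IC50 from curve fitting.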

Mus musculus [2] = species on record: Mus musculus; assay: Selectivity ratio of IC50 for mouse PDE1A to IC50 for mouse PDE10A
In short: (§1)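 Reaction started by adding enzyme (mouse PDE10 at 25 ng/ml final); 20 min at 30 °C. Stopped with yttrium silicate SPA beads, scintillation read 1–2 h later. IC50s from curve fits; ratio of other-PDE IC50 to PDE10A IC50.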

[3] = Half life in rat at 4 mg/kg, iv; type: ADME, organism-based; set-up: dose 4 mg/kg, route intravenous; conditions: in vivo
In short: (§2)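 Rat pharmacokinetics, dosed iv at 4 mg/kg and po at 9 mg/kg.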

Mus musculus [4] = species on record: Mus musculus; assay: Selectivity ratio of IC50 for mouse PDE7A to IC50 for mouse PDE10A; in short: as §1
Mus musculus [5] = species on record: Mus musculus; assay: Selectivity ratio of IC50 for mouse PDE4A to IC50 for mouse PDE10A; in short: as §1
[6] = Clearance in rat at 4 mg/kg, iv; type: ADME, organism-based; set-up: dose 4 mg/kg, route intravenous; conditions: in vivo; in short: as §2
Mus musculus [7] = species on record: Mus musculus; assay: Selectivity ratio of IC50 for mouse PDE11A to IC50 for mouse PDE10A; in short: as §1
Mus musculus [8] = species on record: Mus musculus; assay: Selectivity ratio of IC50 for mouse PDE8A to IC50 for mouse PDE10A; in short: as §1
Mus musculus [9] = assay: Behavioral effect in mouse assessed as reduction in conditioned avoidance response at 10 to 30 mg/kg, ip administered 20 mins prior testing; type: functional, organism-based
In short: (§3)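 Mice trained in a shuttle-box to avoid foot-shock after a conditional stimulus, until at least 25 avoidances in 30 trials. Dosing was ip in 30 mM H3PO4, 0.2% tween 80, 5% DMSO, 20 min before testing; controls got vehicle. Eight mice per group. Paired-sample t-test compared each animal with its vehicle-injected performance on the previous day.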

[10] = Cmax in rat at 9 mg/kg, po; type: ADME, organism-based; set-up: dose 9 mg/kg, route oral; conditions: in vivo; in short: as §2
Mus musculus [11] = species on record: Mus musculus; assay: Selectivity ratio of IC50 for mouse PDE2A to IC50 for mouse PDE10A; in short: as §1
[12] = Oral bioavailability in rat at 9 mg/kg; type: ADME, organism-based; conditions: in vivo; in short: as §2
[13] = Tmax in rat at 9 mg/kg, po; type: ADME, organism-based; set-up: dose 9 mg/kg, route oral; conditions: in vivo; in short: as §2
Mus musculus [14] = species on record: Mus musculus; assay: Selectivity ratio of IC50 for mouse PDE5A to IC50 for mouse PDE10A; in short: as §1
Mus musculus [15] = assay: Antipsychotic activity in mouse assessed as inhibition of PCP-induced hyperlocomotion at 20 mg/kg, ip administered 20 mins prior testing; type: functional, organism-based; set-up: dose 20 mg/kg
In short: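 PCP-induced hyperlocomotion in mice: 20 mg/kg ip in 30 mM H3PO4, 0.2% tween 80, 5% DMSO, dosed 20 min before testing; PCP given ip 10 min before testing. Controls got vehicle. Normal activity range 500–1000. Eight mice per group; t-test for each interval.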

Mus musculus [16] = species on record: Mus musculus; assay: Selectivity ratio of IC50 for mouse PDE3A to IC50 for mouse PDE10A; in short: as §1
Mus musculus [17] = species on record: Mus musculus; assay: Selectivity ratio of IC50 for mouse PDE9A to IC50 for mouse PDE10A; in short: as §1
[18] = Volume of distribution at steady state in rat at 4 mg/kg, iv; type: ADME, organism-based; set-up: dose 4 mg/kg, route intravenous; conditions: in vivo, read-out: Vdss; in short: as §2
Mus musculus [19] = assay: Behavioral effect in ip dosed mouse assessed as reduction in conditioned avoidance response compound administered 20 mins prior testing; type: functional, organism-based; in short: as §3

COc1cc(/C=N/NC(=O)CSc2cc(C)nc3ccccc23)cc(F)c1OC
IC50 [1]: 51 nM

COc1ccccc1SCC(=O)N/N=C/c1cc(OC)c(OC)c(OC)c1
IC50 [1]: 660 nM

COc1cc(/C=N/N(C)C(=O)CSc2cc(C)nc3ccccc23)cc(OC)c1OC
IC50 [1]: 26 nM

COc1ccc(/C=N/NC(=O)CSc2cc(C)nc3ccccc23)cc1Cl
IC50 [1]: 220 nM

COc1cc(/C=N/NC(=O)CSc2cc(C)nc3ccccc23)ccc1F
IC50 [1]: 190 nM

Cc1cc(SCC(=O)N/N=C/c2ccc(OC(F)F)c(OC(F)F)c2)c2ccccc2n1
IC50 [1]: 310 nM

COc1cc(/C=N/NC(=O)CSc2cc(C)nc3ccccc23)ccc1C(F)(F)F
IC50 [1]: 250 nM

COc1cc(/C=N/NC(=O)CSc2cc(C)nc3ccccc23)cc(OC)c1OC
IC50 [1]: 10 nM

COc1cc(/C=N/NC(=O)CSc2cccc3cccnc23)cc(OC)c1OC
IC50 [1]: 190 nM

COc1cc(/C=N/NC(=O)CSc2ccc3ccccc3n2)cc(OC)c1OC
IC50 [1]: 140 nM

COc1ccc(/C(C)=N/NC(=O)CSc2cc(C)nc3ccccc23)cc1OC
IC50 [1]: 180 nM

COc1cc(/C=N/NC(=O)CSc2ccc(OC(F)(F)F)cc2)cc(OC)c1OC
IC50 [1]: 860 nM

COc1ccc(/C=N/NC(=O)CNc2cc(C)nc3ccccc23)cc1OC
IC50 [1]: 8000 nM

COc1cc(F)c(/C=N/NC(=O)CSc2cc(C)nc3ccccc23)cc1OC
IC50 [1]: 190 nM

COc1cc(/C=N/NC(=O)CSc2cc(C)nc3ccccc23)ccc1Br
IC50 [1]: 93 nM

COc1cc(/C=N/NC(=O)CSc2ccnc3cc(Cl)ccc23)cc(OC)c1OC
IC50 [1]: 28 nM

COc1ccc(/C=N/NC(=O)COc2cc(C)nc3ccccc23)cc1OC
IC50 [1]: 1600 nM

COc1cccc(/C=N/NC(=O)CSc2cc(C)nc3ccccc23)c1
IC50 [1]: 1200 nM

COc1ccc(/C=N/NC(=O)CSc2cc(C)nc3ccccc23)cc1
IC50 [1]: 1400 nM

COc1cc(/C=N/NC(=O)CSc2cc(C)nc3ccccc23)cc(Br)c1OC
IC50 [1]: 30 nM

COc1cc(/C=N/NC(=O)CSc2cc(C)nc3ccccc23)cc(Cl)c1OC
IC50 [1]: 45 nM

COc1ccc(/C=N/NC(=O)CSc2cc(C)nc3ccccc23)cc1F
IC50 [1]: 620 nM

COc1cc(Cl)c(/C=N/NC(=O)CSc2cc(C)nc3ccccc23)cc1OC
IC50 [1]: 200 nM

COc1cc(/C=N/NC(=O)CSc2cc(C)nc3ccccc23)ccc1C#N
IC50 [1]: 160 nM

COc1cc(/C=N/NC(=O)CSc2cc(C)nc3ccccc23)cc(OC)c1Br
IC50 [1]: 4.8 nM

COc1cc(/C=N/NC(=O)CSc2cc(C)nc3ccccc23)cc(C#N)c1OC
IC50 [1]: 11 nM

COc1cc(Br)c(/C=N/NC(=O)CSc2cc(C)nc3ccccc23)cc1OC
IC50 [1]: 77 nM

COc1cc(/C=N/NC(=O)CSc2cc(C)nc3ccccc23)ccc1C
IC50 [1]: 100 nM

COc1cc(/C=N/NC(=O)CSc2cc(C)nc3ccccc23)cc(OC)c1
IC50 [1]: 150 nM

COc1ccc(/C=N/NC(=O)CSc2cc(C)nc3ccccc23)cc1OC(F)(F)F
IC50 [1]: 1700 nM

COc1ccc2nc(C)cc(SCC(=O)N/N=C/c3cc(OC)c(OC)c(OC)c3)c2c1
Ratio IC50 (Mus musculus [2]): > 110
half-life [3]: 11.3 h
Ratio IC50 (Mus musculus [4]): > 110
Ratio IC50 (Mus musculus [5]): > 110
clearance [6]: 55 mL/min/kg
Ratio IC50 (Mus musculus [7]): > 110
Ratio IC50 (Mus musculus [8]): > 110
Activity (Mus musculus [9]): Active
Cmax [10]: 539 ng/mL
Ratio IC50 (Mus musculus [11]): > 110
bioavailability [12]: 21%
Tmax [13]: 0.25 h
Ratio IC50 (Mus musculus [14]): > 110
inhibition (Mus musculus [15]): Active
Ratio IC50 (Mus musculus [16]): > 110
Ratio IC50 (Mus musculus [17]): > 110
IC50 [1]: 8 nM
Vd [18]: 17.4 L/kg
Activity (Mus musculus [19]): Dose-dependent effect

COc1cc(/C=N/NC(=O)CSc2ccnc3ccccc23)cc(OC)c1OC
IC50 [1]: 24 nM

COc1ccc(/C=N/NC(=O)CSc2cc(C)nc3ccccc23)cc1OC(C)C
IC50 [1]: 660 nM

COc1ccc(/C=N/NC(=O)CSc2cc(C)nc3ccccc23)cc1C(F)(F)F
IC50 [1]: 420 nM

COc1cc(/C=N/NC(=O)CSc2cc(C)nc3ccccc23)cc(OC)c1C#N
IC50 [1]: 14 nM

COc1cc(/C=N/NC(=O)CSc2ccc([N+](=O)[O-])c3ccccc23)cc(OC)c1OC
IC50 [1]: 100 nM

COc1ccc(/C=N/NC(=O)CSc2cc(C)nc3ccccc23)c(Cl)c1OC
IC50 [1]: 4600 nM

COc1cc(/C=N/NC(=O)CSc2ccncn2)cc(OC)c1OC
IC50 [1]: 1070 nM

COc1cc(/C=N/NC(=O)CSc2ccc(-c3ccccc3)cc2)cc(OC)c1OC
IC50 [1]: 260 nM

COc1ccc(/C=N/NC(=O)CSc2cc(C)nc3ccccc23)cc1OC
IC50 [1]: 49 nM

COc1cc(/C=N/NC(=O)CSc2cc(C)nc3ccccc23)ccc1Cl
IC50 [1]: 87 nM

CCOc1cc(/C=N/NC(=O)CSc2cc(C)nc3ccccc23)ccc1OC
IC50 [1]: 260 nM

COc1ccc(/C=N/NC(=O)CSc2cc(C)nc3ccccc23)c(Br)c1OC
IC50 [1]: 4800 nM

COc1cc(/C=N/NC(=O)CSc2ccncc2)cc(OC)c1OC
IC50 [1]: 550 nM

COc1cc(/C=N/NC(=O)CN(C)c2cc(C)nc3ccccc23)cc(OC)c1OC
IC50 [1]: 360 nM
